Results taken from paper PMC4334733 (International journal of toxicology, 2015).
“And” between values parts separate entries of the source, which are not always exact repeats. Equal values may be shown once. “Also recorded” adds a separate entry of the source. Where a name gives a salt, the structure may show the parent alone.

Experiments:
[1] = system: Wistar rats; conditions: 600 mg/kg TDF for 5 weeks; cited from earlier work
[2] = system: liver gene expression; experiment: Toxicogenomics: microarray gene expression analysis of liver; type: in vivo, mouse; conditions: 1000 mg/kg TDF for 91 days vs vehicle
Outline: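 Female BALB/c mice received 1000 mg/kg by daily oral gavage for 91 days, or vehicle (50 mM trisodium citrate dihydrate), n=7 per group. They were killed on Day 92, 24 hr after the last dose. Total RNA from a 20–50 mg left liver lobe section was hybridized to Mouse Gene 1.0 ST arrays. Fold change versus vehicle was tested by t-test with Benjamini-Hochberg correction.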

[3] = system: kidney gene expression; experiment: Toxicogenomics: microarray gene expression analysis of kidney; type: in vivo, mouse
[4] = system: rats; conditions: oral 100 mg/kg TDF for 8 weeks; cited from earlier work
[5] = system: Female BALB/c mice; experiment: 13-week daily oral toxicity study of TDF; type: in vivo, mouse; conditions: for Clinical Chemistry, Day 29 and Day 92: CHO cholesterol, TRI triglycerides
[6] = type: in vivo, mouse
Outline: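 Female BALB/c mice were gavaged daily (10 ml/kg) at 50, 500 or 1000 mg/kg; the vehicle was 50 mM trisodium citrate dihydrate. Tenofovir was quantified against 2.5–2000 ng/ml plasma standards using peak area ratio to indinavir and 1/y-weighted linear regression. Noncompartmental Cmax, Tmax and AUClast were derived.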

[7] = kidney, 1000 mg/kg TDF for 91 days vs vehicle, regulation Down, p<0.05, N=7
[8] = kidney, 1000 mg/kg TDF for 91 days vs vehicle, regulation Up, p<0.05, N=7

SMILES: CC(C)OC(=O)OCOP(=O)(CO[C@H](C)Cn1cnc2c(N)ncnc21)OCOC(=O)OC(C)C [TDF, Tenofovir disoproxil fumarate]
- Nephrotoxicity [1]: nephrotoxicity was observed
- Fold Change, Cml3 (camello-like 3) ([2]; down expressed, p<0.05, N=7): 2.08 fold
- Fold Change, Gm4952 ([2]; down expressed, p<0.05, N=7): 2.15 fold
- Fold Change, Gm15401 ([2]; down expressed, p<0.05, N=7): 2.44 fold
- Fold Change, Rgs16 ([2]; down expressed, p<0.05, N=7): 2.86 fold
- Fold Change, Serpinb1a ([2]; down expressed, p<0.05, N=7): 2.70 fold
- Fold Change, Gria3 ([2]; upward expressed, p<0.05, N=7): 3.34 fold
- Fold Change, Phlda3 ([2]; upward expressed, p<0.05, N=7): 2.41 fold
- Fold Change, Rdh11 ([2]; upward expressed, p<0.05, N=7): 2.09 fold
- Fold Change, Snord116 ([2]; upward expressed, p<0.05, N=7): 2.15 fold
- Fold Change, Sult1e1 ([2]; upward expressed, p<0.05, N=7): 4.39 fold
- Fold Change, Cdkn1a (cyclin-dependent kinase inhibitor 1A, P21) ([2]; upward expressed, p<0.05, N=7, 1000 mg/kg): 3.7 fold and 3.70 fold
- Fold change of gene expression in the kidney (all changes) ([3]; 1000 mg/kg TDF vs vehicle, Day 92): less than 2 fold
- Fold Change, Cyp4b1 [3, 7]: 1.60 fold
- Fold Change, Polr3e [3, 7]: 1.87 fold
- Fold Change, Gm10804 (predicted gene 10804) [3, 8]: 1.65 fold
- Fold Change, Rorc (RAR-related orphan receptor gamma) [3, 8]: 1.77 fold
- Renal toxicity [4]: induced renal toxicity
- Survival ([5]; TDF 0, 50, 500 or 1000 mg/kg po daily for 1, 28 or 91 days): All animals survived until their scheduled sacrifice
- Clinical Observations: Gasping (incidence) ([5]; TDF 50 mg/kg po daily): 0
- Clinical Observations: Hunched Posture (incidence) ([5]; TDF 50 mg/kg po daily): 0
- Clinical Observations: Hypoactivity (incidence) ([5]; TDF 50 mg/kg po daily): 0
- Clinical Observations: Ruffled Fur (incidence) ([5]; TDF 50 mg/kg po daily): 9 out of 35 and 9 of 35
- Mortality ([5]; TDF 50 mg/kg po daily): 0
- Clinical Chemistry, Day 29 and Day 92 ([5]; TDF 50 mg/kg po daily): ^↓(CHO, TRI)
- Clinical Observations: Gasping (incidence) ([5]; TDF 500 mg/kg po daily): 0
- Clinical Observations: Hunched Posture (incidence) ([5]; TDF 500 mg/kg po daily): 0
- Clinical Observations: Hypoactivity (incidence) ([5]; TDF 500 mg/kg po daily): 0
- Clinical Observations: Ruffled Fur (incidence) ([5]; TDF 500 mg/kg po daily): 9 out of 35 and 9 of 35
- Mortality ([5]; TDF 500 mg/kg po daily): 0
- Clinical Chemistry, Day 29 and Day 92 ([5]; TDF 500 mg/kg po daily): ^↓(CHO, TRI)
- Clinical Observations: Gasping (incidence) ([5]; TDF 1000 mg/kg po daily): two mice and 2 of 35
- Clinical Observations: Hunched Posture (incidence) ([5]; TDF 1000 mg/kg po daily): one mouse and 1 of 35
- Clinical Observations: Hypoactivity (incidence) ([5]; TDF 1000 mg/kg po daily): two mice and 2 of 35
- Clinical Observations: Ruffled Fur (incidence) ([5]; TDF 1000 mg/kg po daily): 31 out of 35 and 31 of 35
- Histopathology: Liver (Days 29 and 92) ([5]; TDF 1000 mg/kg po daily): Minimal/Mild Cytomegaly
- Mortality ([5]; TDF 1000 mg/kg po daily): 0
- Body Weight ([5]; TDF 1000 mg/kg po daily, vs control): significantly lower mean body weights; also recorded: ^↓(Days 36 and 43)
- Clinical Chemistry, Day 29 and Day 92 ([5]; TDF 1000 mg/kg po daily): ^↓(CHO, TRI)
- Liver cytomegaly after 4-week recovery ([5]; TDF 1000 mg/kg, Day 119 necropsy): not present; also recorded: not observed
- Decreases in cholesterol (CHO) and triglyceride (TRI) levels ([5]; TDF 1000 mg/kg, study Days 29 and 92): 30–48%
- Liver cytomegaly, minimal or mild (incidence) ([5]; TDF 1000 mg/kg/day for 28 days, necropsy Day 29): 7 of 10
- Liver cytomegaly, minimal or mild (incidence) ([5]; TDF 1000 mg/kg/day for 91 days, necropsy Day 92): 6 of 15
- Histopathologic changes in the kidneys ([5]; any dose group): No histopathologic changes

SMILES: C[C@H](Cn1cnc2c(N)ncnc21)OCP(=O)(O)O [Tenofovir]
- Mouse AUC plasma level of tenofovir relative to healthy volunteers ([6]; after 1000 mg/kg dose, human value ref 29): approximately eight
- Accumulation between dosing Days 1 and 91 (Cmax or AUC) ([6]; plasma tenofovir, oral TDF 50-1000 mg/kg daily): no evidence of accumulation
- Liver cytomegaly ([5]; 50 or 500 mg/kg/day): not present
